Test results: ChEMBL document CHEMBL1649230, “Aryl rhodanines specifically inhibit staphylococcal and enterococcal biofilm formation” (Antimicrob Agents Chemother, 2009)
Converted amounts (≈) assume the structure as drawn.

Test system: Staphylococcus aureus
Assay: Antimicrobial activity against Staphylococcus aureus ATCC 35556 by M7-A7 method
Type: functional
How it was run: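 Planktonic MIC by CLSI M7-A7 broth microdilution. Twofold compound dilutions made in DMSO at 50× final concentration and added to plates before inoculation; 2% DMSO final.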

## O=C(N[C@H](CO)[C@H](O)c1ccc([N+](=O)[O-])cc1)C(Cl)Cl [CHLORAMPHENICOL]
  MIC: 1 µg/mL (≈ 3.09 µM)
